# Active and inactive are the calls of the source.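 Rule for the calls, unless noted: active = visually confirmed hit in the image check and inhibition above 20%; inconclusive = visually confirmed hit but inhibition not above 20%; inactive = no visual hit in the image check.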
# Assays:
# [1] = inhibitors of TNFa-induced NFkB p65 translocation, primary screen, imaging, HUVEC, MLSMR starter and 10KST1 sets (AID 438;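 active = inhibition above 20% together with a positive visual image hit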;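 note: compound added about 3h40 before a 20 min TNFalpha stimulation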;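 for inhibition: signal is the nuclear over cytoplasmic p65 intensity ratio per well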); conditions: HUVEC TNFa-induced p65 nuclear translocation; cell count: measured here: nuclei count (cytotoxicity indicator), at 2.08 µM; inhibition: at 2 µM, stronger effect = higher value, 0% TNFa-plus-vehicle, 100% no-TNFa wells
# [2] = reduction of polyQ htt aggregates in cells – imaging, exon1htt(103Q)mCFP cells, high-content imaging, primary screen (AID 483;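 active = visual image review flags a hit and inhibition of aggregation exceeds 20%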;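 note: compound exposure lasted 3 days before fixation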;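 for nuclei count: percent of the per-plate median nuclei count of sample wells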); conditions: exon1htt(103Q)mCFP cell line, aggregate imaging, at 2 µM; inhibition of aggregation: stronger effect = higher value; nuclei count: measured here: cell count, toxicity
# [3] = endothelial E-selectin expression blockers – imaging, HUVEC, immunofluorescence, MLSMR starter and 10KST1 sets, primary screen (AID 487); conditions: HUVEC TNFalpha-induced E-selectin immunofluorescence imaging, at 2 µM; inhibition: stronger effect = higher value; nuclei count: measured here: cell number, toxicity;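 for inhibition: signal is fraction of cell area covered by stained E-selectin grains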;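 for nuclei count: 100% = median nuclei count of all wells on the same plate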
# [4] = target: Voltage-gated potassium channel subunit beta-2 (Rattus norvegicus) (UniProt P62483); assay: inhibitors of rat Kvbeta2 reductase activity – biochemical, NADPH fluorescence, primary screen (AID 622;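 active = fluorescence slope higher than the sample average by over 3 SD, cut at about -0.22 in these data, passing the limit was not always enough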;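 note: slope of raw intensity against log time taken from 70 to 1610 s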); conditions: recombinant KvBeta, 4-cyanobenzaldehyde reduction, at 10 µM, stronger effect = higher value
# Voltage-gated potassium channel subunit beta-2 (Rattus norvegicus), sequence (P62483 whole entry, looked up): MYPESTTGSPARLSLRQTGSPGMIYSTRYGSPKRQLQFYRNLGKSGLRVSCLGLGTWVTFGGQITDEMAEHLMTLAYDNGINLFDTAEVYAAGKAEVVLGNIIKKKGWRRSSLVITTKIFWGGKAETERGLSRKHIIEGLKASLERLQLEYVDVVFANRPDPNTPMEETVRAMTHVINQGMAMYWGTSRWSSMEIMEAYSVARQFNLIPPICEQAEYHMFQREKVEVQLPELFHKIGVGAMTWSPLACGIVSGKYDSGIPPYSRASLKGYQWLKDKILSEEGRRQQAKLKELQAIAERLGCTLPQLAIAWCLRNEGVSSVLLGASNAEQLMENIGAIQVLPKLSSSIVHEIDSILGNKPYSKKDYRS
# [5] = target: Voltage-gated potassium channel subunit beta-2 (Rattus norvegicus) (UniProt P62483); assay: enhancers of rat Kvbeta2 NADPH turnover – biochemical, NADPH fluorescence, primary screen (AID 623;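 active = NADPH fluorescence slope more negative than the mean of all samples by about 3 SD, 99.7% confidence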;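 note: fluorescence intensity change per second fitted from 20 to 320 s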); conditions: Recombinant KvBeta, NADPH fluorescence decrease slope, 10 min; at 10 µM; stronger effect = lower value
# [6] = target: Muscarinic acetylcholine receptor M4 (Homo sapiens) (UniProt P08173); assay: M4-linked GIRK flux change, two-sided – cell-based, HEK293 M4/GIRK, thallium flux, BTC-AM, M4 allosteric agonist project, primary screen (AID 625;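 active = fluorescence slope after compound addition differing from the mean of all tested samples at 99.7% confidence, mostly higher but some lower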;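 note: thallium influx through GIRK channels coupled to M4 in HEK293 cells with BTC-AM dye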); conditions: at 10 µM, actives lie on both sides
# Muscarinic acetylcholine receptor M4 (Homo sapiens), sequence (P08173 whole entry, looked up): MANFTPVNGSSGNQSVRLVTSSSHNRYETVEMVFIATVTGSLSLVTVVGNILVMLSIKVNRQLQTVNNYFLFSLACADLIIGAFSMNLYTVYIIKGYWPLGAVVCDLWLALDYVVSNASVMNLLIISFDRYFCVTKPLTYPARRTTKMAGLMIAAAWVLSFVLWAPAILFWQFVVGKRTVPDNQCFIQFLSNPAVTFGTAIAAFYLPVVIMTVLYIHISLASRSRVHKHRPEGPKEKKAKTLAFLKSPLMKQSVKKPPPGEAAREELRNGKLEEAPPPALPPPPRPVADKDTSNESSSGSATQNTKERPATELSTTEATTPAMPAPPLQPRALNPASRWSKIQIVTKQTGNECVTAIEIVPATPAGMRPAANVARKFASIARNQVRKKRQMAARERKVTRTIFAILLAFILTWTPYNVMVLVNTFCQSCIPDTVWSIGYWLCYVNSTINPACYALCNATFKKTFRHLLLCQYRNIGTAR
# In short: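 Material – HEK293 cells with M4 receptor and GIRK channels · Buffer or medium – pH 7.3 thallium assay buffer · Doses – one dose, 10 µM final · Timing – cells overnight at 37 °C, BTC-AM loading 1 h, reads 2 min total · Measured by – kinetic fluorescence with BTC-AM dye · Controls – carbachol and DMSO controls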
# [7] = blockers of RIG-like receptor reporter activation – cell-based, Sendai virus stimulus, luciferase, 10K MLSCN set, TLR/RLR signaling modifier project, primary screen (AID 602276;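 active = inhibition at or above 50% at 10 µM; inactive = inhibition below 50%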;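 note: firefly luciferase from ISG56 promoter only with Renilla not read in this screen; 0% = Sendai virus plus DMSO and 100% = medium plus DMSO without virus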); conditions: HEK293 RL24 IRF3 luciferase reporter, at 10 µM, stronger effect = higher value
# [8] = TLR3 IRF3 reporter activation blockers – cell-based, poly I:C stimulus, luciferase, 10K MLSCN set, primary screen (AID 602277;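 active = inhibition of the reporter signal at or above 50%; inactive = inhibition below 50%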); conditions: HEK293-TLR3 RL24 IRF3 luciferase reporter, at 10 µM, stronger effect = higher value
Compound,cell count [1],inhibition [1],inhibition of aggregation [2],nuclei count [2] [%],inhibition [3],nuclei count [3] [%],fluorescence slope [4],NADPH fluorescence slope [5],fluorescence slope [6],inhibition [7],inhibition [8]
O=C1c2cccnc2C(O)N1Cc1ccc(F)cc1 (stereo not drawn),375,1.1% (inactive),13.7% (inactive),118,-11.7% (inactive),116,-0.354 (inactive),-8.5e-05 (inactive),0.00468 (inactive),10.8% (inactive),17.7% (inactive)
CCOc1ncccc1C(=O)OCC(=O)Nc1ncc(C(F)(F)F)cc1Cl,474,-12.1% (inactive),-26.1% (inactive),80.7,-29% (inactive),108,-0.588 (inactive),2.6e-05 (inactive),0.00542 (inactive),22.1% (inactive),18% (inactive)
CCOC(=O)c1[nH]c2ccc(F)cc2c1NC(=O)C(C)N1CCc2cc(OC)c(OC)cc2C1 (stereo not drawn),436,0.5% (inactive),15.1% (inactive),76.9,42.5% (inactive),96,-0.574 (inactive),-3.4e-05 (inactive),0.00265 (inactive),-0.796% (inactive),35.3% (inactive)
Cc1cc(C)c2c(n1)sc1c(N3CCOCC3)ncnc12,301,-4.9% (inactive),-151% (inactive),0.6,-61.4% (inactive),121,-0.305 (inactive),-6.3e-05 (inactive),0.00639 (inactive),5.74% (inactive),-3.16% (inactive)
Cc1nnc(NC2CCCCC2)[nH]c1=O,358,5.3% (inactive),-1.6% (inactive),103,-59.1% (inactive),115,-0.592 (inactive),-3.6e-05 (inactive),0.00733 (inactive),12.6% (inactive),14.5% (inactive)
O=C(OCCCN1C(=O)c2ccccc2C1=O)c1ccco1,643,-2.2% (inactive),17.8% (inactive),96.8,33.4% (inactive),98.5,-0.482 (inactive),4.2e-05 (inactive),0.00571 (inactive),-6.62% (inactive),-11.6% (inactive)
O=C(Cn1cnc2sc(-c3ccccc3)cc2c1=O)N1CCOCC1,353,6.9% (inactive),15.6% (inactive),98.1,-123% (inactive),114,-0.445 (inactive),-4.1e-05 (inactive),0.00489 (inactive),6.22% (inactive),-5.03% (inactive)
CCSc1ncc(C#N)c(=O)[nH]1,381,3.5% (inactive),-21.7% (inactive),89.7,-53.9% (inactive),102,-0.517 (inactive),-0.000177 (inactive),0.00385 (inactive),2.6% (inactive),6.42% (inactive)
CCOC(=O)N1CCC(Nc2c(-c3ccc(C)cc3)c(=O)c2=O)CC1,801,-12.2% (inactive),26.1% (inactive),89.2,-33.6% (inactive),106,-0.471 (inactive),-3.2e-05 (inactive),0.007 (inactive),2.25% (inactive),16.5% (inactive)
COC(=O)CCN1CCC(C(N)=O)CC1,336,-6.3% (inactive),-4.2% (inactive),107,-132% (inactive),129,-0.437 (inactive),6.8e-05 (inactive),0.00663 (inactive),1.78% (inactive),6.83% (inactive)
CCNc1nc(OC)nc(Oc2ccc(=O)n(-c3ccccc3)n2)n1,769,6.8% (inactive),8.6% (inactive),106,-86.7% (inactive),124,-0.261 (inactive),-3e-05 (inactive),0.00602 (inactive),16.1% (inactive),22% (inactive)
Cc1ccc(OCC(=O)N2CCN(C(=O)CCC3CCCC3)CC2)cc1,319,0.5% (inactive),-30.7% (inactive),84.9,-1.5% (inactive),108,-0.242 (inactive),-1.9e-05 (inactive),0.00663 (inactive),12% (inactive),11.5% (inactive)
O=C(NCc1ccco1)c1cc2c(s1)CSC2,473,-4.3% (inactive),3.2% (inactive),105,-31.1% (inactive),118,-0.544 (inactive),1.9e-05 (inactive),0.00557 (inactive),9.74% (inactive),12.5% (inactive)
CCNc1nc(NC(C)C)nc(N(C#N)CCOc2ccc(Cl)cc2Cl)n1,603,-8.6% (inactive),20.7% (inactive),98.5,-123% (inactive),96.3,-0.446 (inactive),-3.7e-05 (inactive),0.00644 (inactive),15.5% (inactive),-2.09% (inactive)
CCNC(=O)C1CC(=O)N(Cc2ccc3c(c2)OCO3)C(=Nc2ccc(OCC)cc2)S1 (stereo not drawn),577,-3.7% (inactive),13.6% (inactive),108,-3.2% (inactive),119,-0.588 (inactive),1.7e-05 (inactive),0.00371 (inactive),17.9% (inactive),21.2% (inactive)
CSc1nc(NC(C)(C)C)nc(Oc2ccc(=O)[nH]n2)n1,356,-6.2% (inactive),10.5% (inactive),86.5,-29.6% (inactive),107,-0.594 (inactive),1.9e-06 (inactive),0.0039 (inactive),12.8% (inactive),11.8% (inactive)
Cc1cccc(NC(=O)CCn2ccnc2C)c1,628,1.2% (inactive),-6.6% (inactive),96.8,-65.9% (inactive),93,-0.574 (inactive),-5e-05 (inactive),0.00688 (inactive),10.5% (inactive),8.13% (inactive)
O=C(CP(=O)(CO)CO)c1ccc(Cl)cc1,863,-2.9% (inactive),18.9% (inactive),119,2.9% (inactive),126,-0.536 (inactive),4.7e-05 (inactive),0.00425 (inactive),3.99% (inactive),14.2% (inactive)
CCCC(=O)N=C1SC2CS(=O)(=O)CC2N1c1ccc(CC)cc1 (stereo not drawn),286,20.4% (inactive),23.4% (inactive),87,26.4% (inactive),98.5,-0.402 (inactive),-3.7e-05 (inactive),0.0062 (inactive),15.3% (inactive),24.6% (inactive)
Cc1ccc(S(=O)(=O)n2nc(OC(=O)c3ccco3)cc2N)cc1,512,-8.3% (inactive),-12% (inactive),115,-8.9% (inactive),150,-0.554 (inactive),-9.4e-05 (inactive),0.00488 (inactive),-8.24% (inactive),-6.95% (inactive)
Cc1nn(-c2ccccc2)c(C)c1C(=O)OCC(=O)c1c(N)n(CC(C)C)c(=O)n(C)c1=O,486,4.2% (inactive),-2.5% (inactive),78.8,-65.4% (inactive),127,-0.504 (inactive),0.000168 (inactive),0.00552 (inactive),4.86% (inactive),-99.7% (inactive)
COc1ccc(-c2cc(C(F)(F)F)nc(SCCC(=O)N3CCOCC3)n2)cc1,506,-6.7% (inactive),-23.3% (inactive),83.6,-59.7% (inactive),133,-0.596 (inactive),-1.1e-06 (inactive),0.00462 (inactive),16.4% (inactive),-4.79% (inactive)
COCC(=O)Nc1sc2c(c1C(=O)OC)CCC(C)C2 (stereo not drawn),421,5.5% (inactive),-7.6% (inactive),94.2,-127% (inactive),126,-0.471 (inactive),-3.9e-05 (inactive),0.00475 (inactive),16.5% (inactive),-17% (inactive)
Cc1nc2cc(NC(=O)N3CC4(C)CC3CC(C)(C)C4)ccc2n1C (stereo not drawn),657,2.1% (inactive),6.5% (inactive),104,11.9% (inactive),105,-0.484 (inactive),-8.2e-05 (inactive),0.00526 (inactive),-4.69% (inactive),16.4% (inactive)
O=C(CCCn1c(=O)c2sccc2n(Cc2ccc(F)cc2)c1=O)NCc1ccco1,417,-9.3% (inactive),3% (inactive),92.5,-40.1% (inactive),106,-0.583 (inactive),-2.1e-06 (inactive),0.00594 (inactive),7.63% (inactive),15.5% (inactive)
OCC#CCSc1nnc(-c2ccccc2Br)o1,390,-5.2% (inactive),-3.5% (inactive),110,-111% (inactive),132,-0.515 (inactive),-0.000137 (inactive),0.00341 (inactive),-9.39% (inactive),-45.2% (inactive)
Cc1cccc(OCC(=O)Nc2ccccc2N2CCN(C(=O)C(C)C)CC2)c1C,232,-21.4% (inactive),6% (inactive),73.8,-26.3% (inactive),68.6,-0.585 (inactive),-2.3e-05 (inactive),0.00511 (inactive),15.5% (inactive),25.9% (inactive)
COc1cccc(/C(O)=C2/C(=O)C(=O)N(CCN3CCOCC3)C2c2cccnc2)c1 (stereo not drawn),270,15% (inactive),5.3% (inactive),107,-37.6% (inactive),117,-0.576 (inactive),-1.6e-05 (inactive),0.00687 (inactive),-4.6% (inactive),9.66% (inactive)
